Published values collected from several papers.
Each line is one published result; the experiments were not run side by side.
Observed: enzyme activity
Action: inhibitor
KIT: Mast/stem cell growth factor receptor Kit (KIT, Homo sapiens, UniProt P10721)
KIT D816V: Mast/stem cell growth factor receptor Kit (KIT, Homo sapiens, UniProt P10721, D816V)

| Compound | target | technique | tested at | inhibition |
| --- | --- | --- | --- | --- |
| CN1CC(Oc2cnc(C#N)cc2-c2ccn3nc(NC(=O)C4CC4)cc3c2)C1 | KIT |  | 1 µM | 4% |
| C=CC(=O)Nc1cc(Nc2nccc(Nc3cc(Cl)c(F)cc3C(C)(C)O)n2)c(OC)cc1N1CC[C@@H](N(C)C)C1 | KIT |  | 1 µM | 2% |
| CN(C)C1CCN(CC#Cc2nn(C3CCCC3)c3nc(NCc4ccccc4)ncc23)C1 (stereo not shown) | KIT | FRET | 0.1 µM | 1% |
| CS(=O)(=O)Nc1cccc(-c2csc(NC(=O)CSc3nc4nccnc4c(=O)n3CCc3ccccc3)n2)c1 | KIT D816V |  | 10 µM | -1% |
| CC/C(=N\NC(=O)NCc1cccc(O)c1)c1ccc(O)c(C)c1O | Mast/stem cell growth factor receptor Kit (KIT, Homo sapiens, UniProt P10721, V654A) |  | 0.1 µM | -0.5% |
| COc1cc2ncnc(Nc3ccc(Oc4ccccc4)c(C)c3C)c2cc1OC | KIT |  | 1 µM | 8% |
| O=C(CSc1nc2nccnc2c(=O)n1CCc1ccccc1)Nc1nccs1 | KIT D816V |  | 10 µM | 6% |
| CCOc1cc(-c2nncn2C)ccc1Nc1ncc2cc(C)nc(NCC(C)(C)C)c2n1 | KIT | FRET | 1 µM | < 15% |
| COc1cc(-c2cc(-c3ccc(N4CCNCC4)cc3)cnc2N)cc(OC)c1OC | Mast/stem cell growth factor receptor Kit (KIT, Homo sapiens, UniProt P10721, V560G) |  | 1 µM | 5% |
| COc1cc2ncnc(Nc3ccc(Oc4ccccc4)cc3C)c2cc1OC | KIT |  | 1 µM | -1% |
